Screening results deposited in PubChem BioAssay by Sanford-Burnham Center for Chemical Genomics.
STEP inh = blocks human striatal-enriched tyrosine phosphatase. P54829. recombinant STEP, OMFP fluorogenic substrate, fluorescence. inhibition, % at 20 µM. 360,000 tested, 0.25% active. AID 588621;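 active = inhibition at 20 µM, scaled per plate between control wells, above about 37%, limit read from the data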;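 also: 0% = DMSO with enzyme and substrate and 100% = substrate only without enzyme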
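Test system: STEP tyrosine phosphatase / Reagent: OMFP at 25 µM / Doses: 20 µM, 1% DMSO / Read-out: percent inhibition scaled to no-enzyme and uninhibited-enzyme controls, plate-pattern corrected / Detection: FITC-channel fluorescence of OMFP product / Medium: Bis-Tris buffer pH 6.0, 2.5 mM DTT, 0.005% Tween 20 / Schedule: 20 min at room temperature, dark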
Scp-1 inhibitor = inhibitors of human Scp-1 phosphatase. Recombinant Scp1, phosphopeptide, malachite green phosphate absorbance. inhibition, % at 20 µM. 340,000 tested, 0.88% active. AID 493091;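 active = inhibition above about 50% at 20 µM, limit read from the data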;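 also: plate controls were DMSO wells with enzyme for no effect and wells lacking enzyme for full effect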
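Test system: SCP-1 catalytic domain; Buffer or medium: Acidic Tris acetate buffer with magnesium and detergent; Also added: Phosphorylated 17-residue peptide substrate; Compound: single 20 µM dose, 1% DMSO; Schedule: enzyme reaction 45 min at room temperature, colour 5 min, stabilisation 30 min; Signal: Phosphate-binding colour reagent, absorbance read at 630 nm.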
DNMT1 block = blocks human DNA methyltransferase DNMT1 | DNMT1 molecular beacon, Hinp1I cleavage, fluorescence | 360,000 tested, 0.83% active | AID 588458 | inhibition (reported as % activation of signal), % at 10 µM; in the data active = inhibition above about 50%
Target sequence (P26358 504-1616 limits assumed): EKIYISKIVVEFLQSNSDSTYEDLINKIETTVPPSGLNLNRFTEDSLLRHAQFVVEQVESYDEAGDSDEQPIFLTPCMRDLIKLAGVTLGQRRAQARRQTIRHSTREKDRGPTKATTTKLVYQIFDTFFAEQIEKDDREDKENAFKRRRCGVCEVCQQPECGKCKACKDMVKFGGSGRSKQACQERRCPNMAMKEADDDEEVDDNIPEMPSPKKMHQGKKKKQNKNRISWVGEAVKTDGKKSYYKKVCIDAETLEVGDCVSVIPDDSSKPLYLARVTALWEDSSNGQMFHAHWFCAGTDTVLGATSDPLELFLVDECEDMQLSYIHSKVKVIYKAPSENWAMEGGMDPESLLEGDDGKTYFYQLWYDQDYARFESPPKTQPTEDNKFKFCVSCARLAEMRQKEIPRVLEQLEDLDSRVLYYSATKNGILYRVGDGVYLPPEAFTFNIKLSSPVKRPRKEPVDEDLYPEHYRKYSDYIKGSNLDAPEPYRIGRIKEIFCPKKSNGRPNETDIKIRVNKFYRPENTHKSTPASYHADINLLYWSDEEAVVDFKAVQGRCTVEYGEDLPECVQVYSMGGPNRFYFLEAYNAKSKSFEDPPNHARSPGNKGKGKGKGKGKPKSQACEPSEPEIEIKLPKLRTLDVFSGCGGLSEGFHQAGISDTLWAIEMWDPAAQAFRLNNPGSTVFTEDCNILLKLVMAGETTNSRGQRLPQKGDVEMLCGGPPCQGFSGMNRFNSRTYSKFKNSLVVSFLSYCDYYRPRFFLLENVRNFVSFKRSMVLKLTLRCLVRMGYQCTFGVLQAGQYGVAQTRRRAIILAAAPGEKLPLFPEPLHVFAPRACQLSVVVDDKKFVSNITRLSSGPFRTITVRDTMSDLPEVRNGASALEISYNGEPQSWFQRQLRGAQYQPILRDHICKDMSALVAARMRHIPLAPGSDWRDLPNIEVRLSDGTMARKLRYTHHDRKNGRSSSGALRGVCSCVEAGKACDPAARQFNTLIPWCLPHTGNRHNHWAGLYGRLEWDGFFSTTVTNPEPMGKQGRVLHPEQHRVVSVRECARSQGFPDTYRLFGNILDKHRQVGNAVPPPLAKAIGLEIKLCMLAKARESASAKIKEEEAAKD
LMPTP block = LMPTP (human) inhibition; P24666; recombinant LMPTP-A, OMFP fluorogenic substrate, fluorescence intensity; inhibition, % at 20 µM; 360,000 tested, 0.22% active;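 active = compounds that cut the enzyme signal by at least half of the control window in the single-dose screen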;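 also: plate controls were DMSO wells with enzyme plus substrate for no effect and substrate without enzyme for full effect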
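Assay system: LMPTP-A, protein tyrosine phosphatase of low molecular weight / Medium: pH 6.0 Bis-Tris buffer with DTT and Triton X-100 / Schedule: 50 min enzyme reaction at room temperature, protected from light / Measured by: endpoint fluorescence intensity from OMFP dephosphorylation / Read-out basis: % inhibition relative to no-enzyme and uninhibited control wells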
SUMO1-SIM PPI = SUMO1-SIM interaction modulation | 360,000 tested, 0.33% active | inhibition, % at 20 µM | SUMO1 binding to a labelled peptide, TR-FRET, 1 h; in the data active = inhibition above about 37%
DNMT1 inh conf = confirmation of human DNMT1 inhibitors. shares compounds with DNMT1 block. DNMT1 molecular beacon HinP1I cleavage, fluorescence. inhibition, % at 10 µM. 2,300 tested, 8% active;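 active = average inhibition of at least 30% in the single-concentration confirmation test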
Beacon interf = shows spectral interference in the DNMT1 beacon assay. activation (fluorescence interference), % at 10 µM. DNMT1 molecular beacon spectral interference counterscreen, fluorescence 485/520. 2,300 tested, 1% active. shares compounds with DNMT1 block;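 active = activation of at least 30% at 10 µM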;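 also: DNMT1 catalytic domain with a HinP1I cleavage step and a FAM/dabcyl DNA beacon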
Numbers without * were called inactive; / = not tested or not shown. In the library only some 1.7% were active in any assay of this set; here they are far more common.

SMILES	STEP inh	Scp-1 inhibitor	DNMT1 block	LMPTP block	SUMO1-SIM PPI	DNMT1 inh conf	Beacon interf
CCOc1cccc(C(=O)NC(=S)Nc2ccc(N3CCCC3)cc2)c1	11.0	6.8	71.7*	5.0	-7.1	1.4	1.6
CCN(C(=O)COC(=O)/C=C/c1ccco1)C1CCCCC1	20.4	72.0*	74.9*	6.6	-15.3	6.2	2.5
Cc1cccc2c(=O)n(C(=O)c3ccccc3)c(N)nc12	1.0	/	-6.1	0.4	2.2	/	/
CCCCCCCC(=O)N1CCN(c2cc3c(cc2F)c(=O)c(C(=O)O)cn3CC)CC1	2.7	-4.0	-0.6	9.2	0.3	/	/
O=C(C1COc2ccccc2O1)N1CCc2ccccc21 (centres undefined)	6.0	74.0*	57.8*	2.0	8.2	10.7	2.5
CCCOc1ccc(/C=N/n2nnnc2N)cc1OC	-2.2	0.1	0.9	-1.1	-15.3	/	/
Cc1cc(SCc2cccc([N+](=O)[O-])c2)nc(=O)[nH]1	3.1	0.3	5.2	1.1	-29.9	/	/
CC(=O)OCCn1c2nc(=O)[nH]c(=O)c-2nc2cc(C)c(C)cc21	-201.0	0.8	192.3*	-20.4	-62.7	139.6*	134.4*
CCCCCCCCN1C(=O)[C@H](CC(=O)N2CCC(c3ccccc3)CC2)C[C@@]2(C(=O)OC)CC(C)(C)CC=C12	/	/	/	11.2	7.0	/	/
O=C(Cc1ccccc1)Nc1cccc(N2CCCC2)c1	-0.7	-10.9	78.3*	16.5	-0.4	1.4	2.5
O=C1CC(c2ccco2)CC(O)=C1C=Nc1cc(Cl)ccc1O (centres undefined)	3.6	72.5*	89.1*	9.0	21.5	3.0	-1.7
Cc1nn(Cc2ccc(Cl)c(Cl)c2)c(C)c1NC(=O)c1cc(-c2ccc3c(c2)OCO3)on1	0.7	2.8	76.2*	4.4	0.0	3.3	-1.9
CCCCCCc1c(O)c2ccccc2[nH]c1=O	-1.0	-4.3	-2.0	1.0	2.1	/	/
CC1(C(=O)NNC(=O)c2ccc(=O)oc2)CC1Br (centres undefined)	8.2	28.3	74.6*	-1.0	21.1	3.7	3.0
CN(CC(=O)Nc1cccc(F)c1)C(=O)c1cc(-c2ccco2)nc2ccccc12	16.2	82.6*	86.6*	33.8	10.6	9.2	-0.2
N#Cc1ccccc1/C=N/Nc1nc(-c2ccccc2)c2cc(Cl)ccc2n1	2.5	9.4	65.8*	11.4	-5.8	3.5	-2.6
COc1ccc(/C=N/NC(=O)c2cc3c(ccc4ccccc43)o2)cc1OC	0.0	-2.2	-9.8	0.3	24.8	/	/
Cc1ccc(CSc2nnc(SCC(=O)N/N=C/C=C/c3ccco3)s2)cc1	-0.5	-5.7	52.5*	3.3	3.4	1.7	3.2
Cc1cc(=O)[nH]c(N/N=C/CCc2ccccc2)n1	0.4	-0.8	56.3*	-0.3	-1.2	4.1	28.3
O=C(Nc1ccc(S(=O)(=O)NCc2ccco2)cc1)c1cccc(F)c1	8.2	33.5	83.5*	1.4	4.9	8.1	6.8
CCOC(=O)N1CCC(NS(=O)(=O)c2ccc3c(c2)oc(=O)n3C)CC1	-0.7	-2.5	52.7*	-0.3	-0.3	2.7	4.4
O=c1[nH]nnc2c1sc1nc(N3CCOCC3)c3c(c12)CCCC3	0.2	-2.5	94.6*	-13.8	-0.6	6.6	9.9
CC(C)Cn1c(N)c(C(=O)NCC2CCCO2)c2nc3ccccc3nc21 (centres undefined)	4.5	-4.1	74.2*	18.6	38.8	9.9	1.3
COc1ccc(CCn2c(N)c(C(=O)NCc3ccco3)c3nc4ccccc4nc32)cc1OC	3.0	-5.5	54.2*	5.1	43.9*	8.6	8.8
COc1ccc(-c2cc3nc4ccccc4n3c(N)c2C#N)cc1	62.1*	17.1	52.2*	57.8*	87.0*	7.9	7.1
SMILES	STEP inh	Scp-1 inhibitor	DNMT1 block	LMPTP block	SUMO1-SIM PPI	DNMT1 inh conf	Beacon interf
O=C(Nc1ccccc1)Nc1nnc(/C=C/c2ccccc2Cl)s1	1.5	-12.2	89.4*	0.5	0.4	1.0	1.1
CC1CCCN(CCCNC(=O)C2CCC(CNS(=O)(=O)c3cccc4nsnc34)CC2)C1 (centres undefined)	-3.4	0.6	50.4*	0.5	-29.5	4.2	1.7
Cc1c(Cl)cnc(NC(=O)COC(=O)c2ccc([N+](=O)[O-])s2)c1Cl	3.7	43.0	63.3*	4.5	21.5	1.7	-2.9
Cc1ccc(C)c(SCC(=O)NC(=O)NC2CCCC2)c1	-1.1	-0.7	74.4*	1.2	-2.1	1.7	2.7
CN(Cc1ccccc1)C(=O)[C@@H]1CCCN1C(=O)[C@@H]1CCCN1C(=O)c1cccs1	/	/	/	-1.7	0.9	/	/
CCOC(=O)C1=CCN(S(=O)(=O)c2ccc(C)cc2)C1c1ccccc1F (centres undefined)	2.5	/	-7.9	2.4	4.4	/	/
COc1ccc(NC(=O)c2cc(-c3ccco3)nc3ccccc23)cc1S(=O)(=O)N1CCOCC1	3.3	85.0*	63.5*	21.4	0.1	20.7	0.0
Cc1ccc(NC2=C/C(=N\S(=O)(=O)c3cccs3)c3ccccc3C2=O)c(C)c1	6.2	-9.0	32.1	8.1	3.0	/	/
Cc1noc(C)c1S(=O)(=O)Nc1ccc2c(c1)C(=O)N([C@H](C)CO)C[C@H](C)[C@@H](CN(C)S(=O)(=O)c1ccc(F)cc1)O2	2.5	43.4	5.5	-0.8	0.4	/	/
CSCCC(NC(=O)c1ccco1)C(=O)OCC(=O)N1c2ccccc2NC(=O)C1(C)C (centres undefined)	0.1	-7.3	-6.0	0.0	1.7	/	/
COc1ccc(OC)c2sc(NC(=O)C3CC3)nc12	0.5	-8.4	-4.1	0.1	-1.9	/	/
CCOC(=O)/C(C#N)=C/C=C1\C=Cc2ccccc2N1CC	17.2	-9.4	-16.8	26.3	-93.0	/	/
CC1=NN(c2ccc(C(=O)O)cc2)C(=O)/C1=C/c1ccc(-c2ccccc2F)o1	4.6	/	9.2	-0.1	12.0	/	/
COc1ccc2c(c1)N(C)/C(=C1/SC(=NCc3ccccc3)N(c3ccccc3)C1=O)S2	-1.3	8.6	52.6*	-2.3	-17.4	3.3	-0.4
COc1ccc2nc(NC(=O)c3cccc(-c4cc5ccccc5oc4=O)c3)sc2c1	2.3	0.3	57.6*	14.6	-1.3	2.3	-4.7
COc1ccc(Cc2c(C3CCCCC3)nc3ccc(Cl)cn23)c(C)c1	4.3	/	3.7	4.0	-3.0	/	/
CCOc1cc(/C=C2/NC(=S)NC2=O)ccc1OCc1ccc([N+](=O)[O-])cc1	7.6	0.0	51.9*	20.6	-5.7	3.4	9.2
